Assay results from ChEMBL document CHEMBL1833870, “Deconstruction of the α4β2 nicotinic acetylcholine receptor positive allosteric modulator desformylflustrabromine” (J Med Chem, 2011).
Counter-ions that a name gives are not always drawn. The source made the active and inactive calls. No cut-off for these calls is given here.

Key:
[1] = molecular target: T1, Neuronal acetylcholine receptor; alpha4/beta2 (Homo sapiens, UniProt P17787+P43681); test: Agonist activity at human alpha4beta2 nACHR expressed in xenopus oocyte assessed as potentiation of acetylcholine-induced current by two electrode voltage clamp assay; assay type: functional
T1 sequence (P17787 whole entry, the tested form may be a part): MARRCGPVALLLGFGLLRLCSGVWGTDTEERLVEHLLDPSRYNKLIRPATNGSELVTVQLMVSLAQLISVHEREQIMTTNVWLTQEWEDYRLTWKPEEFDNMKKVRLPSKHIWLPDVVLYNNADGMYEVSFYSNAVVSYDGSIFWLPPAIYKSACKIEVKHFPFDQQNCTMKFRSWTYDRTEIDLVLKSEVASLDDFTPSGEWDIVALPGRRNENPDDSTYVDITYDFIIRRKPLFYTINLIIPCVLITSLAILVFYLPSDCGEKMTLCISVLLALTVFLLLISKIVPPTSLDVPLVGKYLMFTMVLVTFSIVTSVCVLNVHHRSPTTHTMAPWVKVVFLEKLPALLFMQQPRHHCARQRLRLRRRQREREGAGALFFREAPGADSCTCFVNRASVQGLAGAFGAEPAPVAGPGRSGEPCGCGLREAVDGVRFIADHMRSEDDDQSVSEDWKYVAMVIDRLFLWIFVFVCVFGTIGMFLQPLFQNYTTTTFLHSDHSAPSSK
T1 sequence (P43681 whole entry, the tested form may be a part): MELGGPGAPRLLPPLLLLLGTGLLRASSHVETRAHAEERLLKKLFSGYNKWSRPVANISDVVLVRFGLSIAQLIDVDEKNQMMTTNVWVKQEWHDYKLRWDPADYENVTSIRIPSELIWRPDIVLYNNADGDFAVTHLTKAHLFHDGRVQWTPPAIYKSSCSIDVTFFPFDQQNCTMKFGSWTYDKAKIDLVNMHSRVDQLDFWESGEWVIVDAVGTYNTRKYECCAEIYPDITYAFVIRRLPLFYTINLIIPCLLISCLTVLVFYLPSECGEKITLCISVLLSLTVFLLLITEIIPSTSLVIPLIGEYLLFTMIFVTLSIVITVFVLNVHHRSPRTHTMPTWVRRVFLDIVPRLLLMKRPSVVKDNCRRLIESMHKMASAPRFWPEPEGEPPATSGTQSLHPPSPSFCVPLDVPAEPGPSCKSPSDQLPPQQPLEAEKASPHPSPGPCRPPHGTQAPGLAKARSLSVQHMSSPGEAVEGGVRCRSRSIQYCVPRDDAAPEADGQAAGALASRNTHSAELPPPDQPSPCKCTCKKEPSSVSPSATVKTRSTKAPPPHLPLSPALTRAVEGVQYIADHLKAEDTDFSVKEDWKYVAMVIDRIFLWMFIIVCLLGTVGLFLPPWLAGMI
Method in brief: (§1)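 Human α4 and β2 cRNA injected into stage IV Xenopus oocytes (50 nL total at 0.2 ng/nL, subunit ratio as appropriate), then incubated 24–72 h at 19 °C. Two-electrode voltage clamp in a vertical flow chamber perfused with ND-96 (pH 7.4) at 20 mL/min. Compound in ND-96 was co-applied with ACh, and the enhancement of current was measured. Concentration–response curves were fit by non-linear regression.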

[2] = molecular target: Neuronal acetylcholine receptor subunit alpha-7 (Homo sapiens, UniProt P36544); test: Antagonist activity at human alpha7 nAChR expressed in xenopus oocyte assessed as inhibition of acetylcholine-induced current by two-electrode voltage clamp assay; assay type: functional
Chain of Neuronal acetylcholine receptor subunit alpha-7 (P36544 whole entry, the tested form may be a part): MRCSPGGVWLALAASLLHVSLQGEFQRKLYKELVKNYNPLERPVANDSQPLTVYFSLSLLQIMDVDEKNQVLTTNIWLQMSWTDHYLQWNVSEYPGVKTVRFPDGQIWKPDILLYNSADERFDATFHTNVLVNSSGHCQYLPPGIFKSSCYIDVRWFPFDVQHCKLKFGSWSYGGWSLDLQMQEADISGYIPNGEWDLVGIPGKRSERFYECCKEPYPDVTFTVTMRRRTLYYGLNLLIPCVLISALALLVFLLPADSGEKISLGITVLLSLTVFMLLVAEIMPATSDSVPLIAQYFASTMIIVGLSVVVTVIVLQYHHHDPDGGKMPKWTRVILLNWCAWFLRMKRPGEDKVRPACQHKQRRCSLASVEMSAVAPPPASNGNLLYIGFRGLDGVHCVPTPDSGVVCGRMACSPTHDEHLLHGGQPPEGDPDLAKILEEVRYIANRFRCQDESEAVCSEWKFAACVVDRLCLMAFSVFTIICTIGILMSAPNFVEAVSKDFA
Method in brief: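 Xenopus stage IV oocytes were injected with human α7 cRNA (50 nL, 0.2 ng/nL) and kept 24–72 h at 19 °C. Recording was by two-electrode voltage clamp with ND-96 perfusion (pH 7.4) at 20 mL/min. Compound dissolved in ND-96 was co-applied with ACh, and inhibition of the ACh response was read. Concentration–response data were fit by non-linear regression.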

[3] = molecular target: T1, Neuronal acetylcholine receptor; alpha4/beta2; test: Agonist activity at human alpha4beta2 nACHR expressed in xenopus oocyte assessed as potentiation of acetylcholine-induced current by two electrode voltage clamp assay relative to acetylcholine; assay type: functional; method in brief: as §1
[4] = organism: Homo sapiens; test: Selectivity ratio of IC50 for human alpha7 nAChR to IC50 for human alpha4beta2 nAChR

| Compound | pEC50 [1] | EC50 [2] | EC50 ([1]; read-out: EC50) | EC50 ([1]; read-out: pEC50 (converted)) | Emax [3] | Ratio IC50 [4] |
| --- | --- | --- | --- | --- | --- | --- |
| CCCc1[nH]c2cc(Br)ccc2c1CCNC | inactive | 20.9 µM | – | – | – | – |
| C=CC(C)(C)c1[nH]c2ccccc2c1CCNC | – | 7.76 µM | 6.77 µM | 7.24 µM | 250% | – |
| CCC(C)(C)c1[nH]c2cc(Br)ccc2c1CCNC | – | 25.7 µM | 0.1 µM | 0.138 µM | 290% | 190 |
| CNCCc1c(C(C)C)[nH]c2ccccc12 | inactive | – | – | – | – | – |
| C=CCc1[nH]c2cc(Br)ccc2c1CCNC | inactive | 29.5 µM | – | – | – | – |
| CNCCc1c(C(C)(C)C)[nH]c2ccccc12 | – | 4.79 µM | – | 3.98 µM | – | – |
| C=CC(C)(C)c1[nH]c2cc(Br)ccc2c1CCN | – | 5.75 µM | – | 0.513 µM | – | – |
| CCC(C)c1[nH]c2ccccc2c1CCNC (racemic) | inactive | 9.77 µM | – | – | – | – |
| CCC(C)(C)c1[nH]c2ccccc2c1CCNC | – | 20.4 µM | 1.22 µM | 3.02 µM | 260% | – |
| CCCc1[nH]c2ccccc2c1CCNC | inactive | 44.7 µM | – | – | – | – |
| CNCCc1c[nH]c2cc(Br)ccc12 | inactive | 11 µM | – | – | – | – |
| C=CC(C)(C)c1[nH]c2cc(Br)ccc2c1CCNC [DESFORMYLFLUSTRABROMINE HYDROCHLORIDE] | – | 1.86 µM | 0.32 µM | 0.331 µM | – | – |
